This passage reports inhibition, IC50 and Activity results from ChEMBL document CHEMBL4819057, “Discovery of antiproliferative and anti-FAK inhibitory activity of 1,2,4-triazole derivatives containing acetamido carboxylic acid skeleton” (Bioorg Med Chem Lett, 2021).

The source made the active and inactive calls. The calls are words filed in the database; no cut-off is given here.

As a reminder, the IC50 is the point on the concentration scale where inhibition reaches its midpoint.

In assay [1] the target is c-Jun N-terminal kinase, JNK (Homo sapiens) (UniProt P45983+P53779+P45984). The assay is described as follows: Inhibition of JNK in human HepG2 cells assessed as reduction in JNK phosphorylation by Westernblot analysis. The class given is cell-based. The method, boiled down: (§1)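 HepG2 cells treated, with DMSO as negative control (4 μM stated for p-FAK). Western blot for phospho-FAK, -PI3K, -Akt, -JNK and -STAT3 with GAPDH as loading control. Each phospho band is quantified by densitometry relative to its total protein. Means ± SEM of three experiments, with significance vs DMSO.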

For assay [2], the system named is Hep 3B2. The assay can be described thus: Antiproliferative activity against human Hep3B cells assessed as growth inhibition. The class given is functional, cell-based.
For assay [3], the system named is HepG2. The assay can be described thus: Inhibition of PI3K in human HepG2 cells assessed as reduction in PI3K phosphorylation by Westernblot analysis. The class given is cell-based. The method, boiled down:
as §1

The target of assay [4] is RAC-alpha serine/threonine-protein kinase (Homo sapiens) (UniProt P31749). The assay can be described thus: Inhibition of Akt in human HepG2 cells assessed as reduction in Akt phosphorylation by Westernblot analysis. The class given is cell-based. The method in brief: as §1
Chain of RAC-alpha serine/threonine-protein kinase (Homo sapiens) (P31749 whole entry): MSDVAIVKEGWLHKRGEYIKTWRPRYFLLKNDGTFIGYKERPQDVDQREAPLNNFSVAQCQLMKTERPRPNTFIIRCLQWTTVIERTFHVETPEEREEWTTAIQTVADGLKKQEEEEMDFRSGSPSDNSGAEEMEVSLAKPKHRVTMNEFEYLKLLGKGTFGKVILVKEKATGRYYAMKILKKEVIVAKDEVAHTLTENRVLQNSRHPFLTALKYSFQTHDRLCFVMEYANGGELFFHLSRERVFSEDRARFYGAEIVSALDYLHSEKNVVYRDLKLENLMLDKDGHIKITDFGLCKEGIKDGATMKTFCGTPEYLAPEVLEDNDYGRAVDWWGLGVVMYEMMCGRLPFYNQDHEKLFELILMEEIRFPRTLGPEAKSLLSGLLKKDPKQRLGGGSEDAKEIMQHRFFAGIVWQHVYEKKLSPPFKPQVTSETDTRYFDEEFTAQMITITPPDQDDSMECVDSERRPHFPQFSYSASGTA
Assay [5] has as its target T1, Focal adhesion kinase 1 (Homo sapiens, UniProt Q05397). The assay is described as follows: Inhibition of FAK (unknown origin).
Target sequence in this assay (Q05397 whole entry): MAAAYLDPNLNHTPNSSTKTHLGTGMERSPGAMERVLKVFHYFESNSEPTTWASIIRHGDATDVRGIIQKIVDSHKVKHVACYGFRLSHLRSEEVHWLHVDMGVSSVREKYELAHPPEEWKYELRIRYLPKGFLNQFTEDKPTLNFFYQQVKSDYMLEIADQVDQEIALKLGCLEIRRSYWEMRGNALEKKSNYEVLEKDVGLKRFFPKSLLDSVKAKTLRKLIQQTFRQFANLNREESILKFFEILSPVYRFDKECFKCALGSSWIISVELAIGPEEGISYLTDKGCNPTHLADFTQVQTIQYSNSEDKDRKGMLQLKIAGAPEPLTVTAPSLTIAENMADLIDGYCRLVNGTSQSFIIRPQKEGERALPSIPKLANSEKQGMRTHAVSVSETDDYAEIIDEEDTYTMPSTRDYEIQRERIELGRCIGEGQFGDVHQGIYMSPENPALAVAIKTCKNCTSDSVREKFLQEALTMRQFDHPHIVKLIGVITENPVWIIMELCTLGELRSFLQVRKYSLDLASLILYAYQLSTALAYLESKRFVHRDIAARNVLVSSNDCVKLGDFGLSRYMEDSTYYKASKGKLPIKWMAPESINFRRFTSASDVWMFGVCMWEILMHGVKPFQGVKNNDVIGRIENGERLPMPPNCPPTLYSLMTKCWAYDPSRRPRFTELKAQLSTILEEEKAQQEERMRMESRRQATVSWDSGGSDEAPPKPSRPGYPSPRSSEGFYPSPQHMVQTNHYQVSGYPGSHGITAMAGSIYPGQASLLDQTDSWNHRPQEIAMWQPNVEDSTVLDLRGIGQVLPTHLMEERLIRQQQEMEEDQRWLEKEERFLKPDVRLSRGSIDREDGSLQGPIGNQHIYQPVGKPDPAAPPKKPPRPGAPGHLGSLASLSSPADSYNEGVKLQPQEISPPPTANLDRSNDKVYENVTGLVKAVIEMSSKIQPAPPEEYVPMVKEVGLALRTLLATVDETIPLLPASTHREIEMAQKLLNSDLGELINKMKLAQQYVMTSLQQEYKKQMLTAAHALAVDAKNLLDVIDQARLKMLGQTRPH
Assay [6] deals with Signal transducer and activator of transcription 3 (Homo sapiens) (UniProt P40763). The assay can be described thus: Inhibition of STAT3 in human HepG2 cells assessed as reduction in STAT3 phosphorylation by Westernblot analysis. The class given is cell-based. The method, boiled down: as §1
Chain of Signal transducer and activator of transcription 3 (Homo sapiens) (P40763 whole entry): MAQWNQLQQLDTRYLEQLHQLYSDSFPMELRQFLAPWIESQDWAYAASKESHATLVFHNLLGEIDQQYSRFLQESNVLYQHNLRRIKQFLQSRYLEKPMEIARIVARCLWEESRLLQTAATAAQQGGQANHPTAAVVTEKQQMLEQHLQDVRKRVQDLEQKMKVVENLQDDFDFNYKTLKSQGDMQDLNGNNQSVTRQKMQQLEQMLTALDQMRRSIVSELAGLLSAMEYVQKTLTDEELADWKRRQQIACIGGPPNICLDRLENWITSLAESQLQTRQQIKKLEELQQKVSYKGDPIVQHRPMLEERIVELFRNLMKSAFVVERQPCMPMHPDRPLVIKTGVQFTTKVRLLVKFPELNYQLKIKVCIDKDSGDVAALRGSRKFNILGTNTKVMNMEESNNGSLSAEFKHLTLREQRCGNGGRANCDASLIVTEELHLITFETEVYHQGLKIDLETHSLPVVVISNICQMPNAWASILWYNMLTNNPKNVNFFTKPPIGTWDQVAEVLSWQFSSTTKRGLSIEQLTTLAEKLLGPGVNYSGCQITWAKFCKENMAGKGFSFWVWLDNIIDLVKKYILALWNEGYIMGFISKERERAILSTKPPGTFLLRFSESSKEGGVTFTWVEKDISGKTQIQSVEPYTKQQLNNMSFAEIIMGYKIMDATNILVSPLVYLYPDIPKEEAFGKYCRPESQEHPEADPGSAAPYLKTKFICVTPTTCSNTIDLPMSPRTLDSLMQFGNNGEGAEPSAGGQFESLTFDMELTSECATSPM
The target of assay [7] is T1, Focal adhesion kinase 1. The assay can be described thus: Inhibition of human FAK phosphorylation in human HepG2 cells at 4 uM by Western blot analysis. The class given is cell-based. The method in brief:
as §1
Background: In western blotting, separated proteins are transferred to a membrane and probed.
Target sequence in this assay (Q05397 2-1052 limits assumed): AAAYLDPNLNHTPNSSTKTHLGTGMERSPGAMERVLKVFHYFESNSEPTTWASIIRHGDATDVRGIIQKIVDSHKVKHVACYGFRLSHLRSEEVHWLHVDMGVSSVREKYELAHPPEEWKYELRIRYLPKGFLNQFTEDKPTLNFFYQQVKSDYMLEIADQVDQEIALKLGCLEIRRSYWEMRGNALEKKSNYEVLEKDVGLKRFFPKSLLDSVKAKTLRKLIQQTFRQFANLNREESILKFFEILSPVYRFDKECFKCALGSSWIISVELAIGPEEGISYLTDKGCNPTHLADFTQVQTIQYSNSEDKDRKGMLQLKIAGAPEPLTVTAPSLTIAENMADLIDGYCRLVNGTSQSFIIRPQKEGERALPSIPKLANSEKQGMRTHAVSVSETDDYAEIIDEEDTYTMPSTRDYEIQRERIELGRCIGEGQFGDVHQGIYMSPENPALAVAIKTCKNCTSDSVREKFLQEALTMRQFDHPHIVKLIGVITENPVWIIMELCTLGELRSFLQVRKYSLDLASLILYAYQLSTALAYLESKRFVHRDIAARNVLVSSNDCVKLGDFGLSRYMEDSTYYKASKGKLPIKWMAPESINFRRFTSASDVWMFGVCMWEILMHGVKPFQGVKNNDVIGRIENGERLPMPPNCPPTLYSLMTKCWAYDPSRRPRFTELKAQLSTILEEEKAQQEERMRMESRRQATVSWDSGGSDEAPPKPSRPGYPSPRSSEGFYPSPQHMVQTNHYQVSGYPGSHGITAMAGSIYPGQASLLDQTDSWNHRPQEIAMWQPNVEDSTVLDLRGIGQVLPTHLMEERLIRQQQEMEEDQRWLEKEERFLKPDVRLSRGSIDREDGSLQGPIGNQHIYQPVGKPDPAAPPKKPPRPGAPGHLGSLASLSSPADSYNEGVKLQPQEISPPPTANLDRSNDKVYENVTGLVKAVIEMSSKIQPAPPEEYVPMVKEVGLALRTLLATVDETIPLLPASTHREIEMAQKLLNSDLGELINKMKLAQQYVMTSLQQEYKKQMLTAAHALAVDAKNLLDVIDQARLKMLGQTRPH

Assay [8] deals with HepG2. The assay is described as follows: Antiproliferative activity against human HepG2 cells assessed as growth inhibition. The class given is functional, cell-based.
Assay [9] has as its system HepG2. The assay is described as follows: Induction of apoptosis in human HepG2 cells assessed as necrotic cells after 24 hrs by Annexin V/propidium iodide staining based assay (reference value: 0.79%). The class given is functional.
For assay [10], the system named is HepG2. The assay can be described thus: Induction of apoptosis in human HepG2 cells assessed as late apoptotic cells after 24 hrs by Annexin V/propidium iodide staining based assay (reference value: 0.09%). The class given is functional.
Assay [11] concerns HepG2. The assay is described as follows: Induction of apoptosis in human HepG2 cells assessed as early apoptotic cells after 24 hrs by Annexin V/propidium iodide staining based assay (reference value: 0.33%). The class given is functional.
In assay [12] the test system is HepG2. The assay can be described thus: Induction of cell cycle arrest in human HepG2 assessed as accumulation of cells at S phase at 3.78 uM incubated for 24 hrs by Flow cytometric analysis. The class given is functional. A general note: A flow cytometer gives signals particle by particle.
Assay [13] relates to HepG2. The assay is described as follows: Induction of cell cycle arrest in human HepG2 assessed as accumulation of cells at sub G1 phase at 3.78 uM incubated for 24 hrs by Flow cytometric analysis.

With `C=CCn1c(SCC(=O)Nc2ccc(C(=O)O)cc2)nnc1-c1ccncc1`, the inhibition result in assay [1], in [3], in [4], in assay [6] and in assay [7] was “Active” throughout. Besides, the figures for the IC50 in [2], in [5] and in [8] were 2.88 µM, 0.0364 µM and 4.72 µM, respectively.
As to `COc1cccc2c1C(=O)c1c(O)c3c(c(O)c1C2=O)C[C@@](O)(C(=O)CO)C[C@@H]3O[C@H]1C[C@H](N)[C@H](O)[C@H](C)O1` [DOXORUBICIN], the IC50 was 7.21 µM in assay [2] and 1.99 µM in assay [8].
The like results for `Cn1c(SCC(=O)Nc2ccc(C(=O)O)cc2)nnc1-c1ccncc1` were, in that order, 3.87 µM and 8.83 µM.
As to `O=C(CSc1nnc(-c2ccncc2)n1-c1ccccc1)Nc1ccc(C(=O)O)cc1`, the inhibition entry in [1], in assay [3], in assay [4], in assay [6] and in [7] was “Active” in each case. Further, the IC50 in assay [2] turned out to be 4.83 µM; in assay [5], 0.0181 µM; in assay [8], 3.78 µM. The Activity is listed as 12.59% in [9]; 23.71% in [10]; 5.31% in assay [11]; 54.11% in [12]; 41.61% in assay [13].
Turning to `CCn1c(SCC(=O)Nc2ccc(C(=O)O)cc2)nnc1-c1ccncc1`, the concentration for half-maximal inhibition (IC50) in assay [2] came out at 17.9 µM; in assay [8], 41 µM.
